Assay results: PMC4564109 (Journal of biomolecular screening, 2014)
Like-named read-outs stand apart in the source and are kept apart here.

What was measured:
[1] = target: T1, recombinant human DNase I (Homo sapiens, UniProt P24855); test: High-throughput DNase I screening assay; assay type: biochemical; conditions: for Type of inhibition according to Lineweaver–Burk plots: DNase I
T1 sequence (P24855 23-282): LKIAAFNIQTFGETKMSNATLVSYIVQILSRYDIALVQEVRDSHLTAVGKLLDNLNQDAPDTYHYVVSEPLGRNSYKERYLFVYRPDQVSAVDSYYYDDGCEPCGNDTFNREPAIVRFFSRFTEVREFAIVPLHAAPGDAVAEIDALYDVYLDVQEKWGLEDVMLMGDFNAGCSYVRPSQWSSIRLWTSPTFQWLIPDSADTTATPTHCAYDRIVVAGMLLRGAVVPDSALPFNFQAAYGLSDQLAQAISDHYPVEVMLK

[2] = target: T2, DNase II (Sus scrofa, UniProt O62855); test: HTS fluorescent probe assay with DNase II; assay type: biochemical; conditions: DNase II 3.32 nM, pH 5.0; compared with DNase I
T2 sequence (O62855 22-364): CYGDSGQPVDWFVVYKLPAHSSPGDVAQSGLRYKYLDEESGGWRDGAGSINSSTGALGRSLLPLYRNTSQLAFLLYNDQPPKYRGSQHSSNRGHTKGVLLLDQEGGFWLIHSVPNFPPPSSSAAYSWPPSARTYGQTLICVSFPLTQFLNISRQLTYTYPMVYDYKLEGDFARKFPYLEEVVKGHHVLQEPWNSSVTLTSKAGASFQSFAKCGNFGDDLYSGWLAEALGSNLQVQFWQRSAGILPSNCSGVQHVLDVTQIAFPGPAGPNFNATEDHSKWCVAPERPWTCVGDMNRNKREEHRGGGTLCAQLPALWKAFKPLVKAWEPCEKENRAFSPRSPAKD

[3] = target: T3, recombinant murine EndoG (Mus musculus, UniProt O08600); test: HTS fluorescent probe assay with EndoG; assay type: biochemical; conditions: EndoG 0.14 μM; compared with DNase I
T3 sequence (O08600 45-294): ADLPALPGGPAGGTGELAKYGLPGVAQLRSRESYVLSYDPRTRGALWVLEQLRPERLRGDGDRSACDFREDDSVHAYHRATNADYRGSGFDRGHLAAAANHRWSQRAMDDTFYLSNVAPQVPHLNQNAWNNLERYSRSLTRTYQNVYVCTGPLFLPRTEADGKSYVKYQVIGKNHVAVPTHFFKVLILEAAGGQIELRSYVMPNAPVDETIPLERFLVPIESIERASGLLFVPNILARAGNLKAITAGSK
Method in brief: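 Fluorescence was read kinetically at 37 °C, and mean velocity (mRFU/min) was taken over 20 min after background subtraction. Activity was expressed as a percentage of the DMSO control.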

[4] = target: micrococcal nuclease (Staphylococcus aureus, UniProt P00644); test: Plasmid incision assay; assay type: biochemical, bacterial; conditions: 10 μM
Method in brief: (§1)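 Plasmid incision: 1 μg pECFP plasmid in 2 mM CaCl₂, 5 mM MgCl₂, 10 mM Tris-HCl pH 7.4, 0.5 mM DTT, test compound in DMSO (1% final), nuclease added, 1 h at 37 °C. The reaction was stopped with SDS/EDTA and run on a 1% agarose TAE gel at 7 V/cm for 35 min. Ethidium bromide-stained supercoiled band was quantified densitometrically.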

[5] = target: Benzonase (Serratia marcescens, UniProt P13717); test: Plasmid incision assay; assay type: biochemical, bacterial; conditions: 10 μM
Chain of Benzonase (P13717 22-266): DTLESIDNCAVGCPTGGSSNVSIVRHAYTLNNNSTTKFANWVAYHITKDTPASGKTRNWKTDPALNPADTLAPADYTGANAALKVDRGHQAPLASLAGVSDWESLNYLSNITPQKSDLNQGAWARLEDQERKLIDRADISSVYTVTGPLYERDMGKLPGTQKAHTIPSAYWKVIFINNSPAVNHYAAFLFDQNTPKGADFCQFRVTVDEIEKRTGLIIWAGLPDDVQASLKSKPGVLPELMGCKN
Method in brief: as §1

[6] = target: T4, RNase A (Bos taurus, UniProt P61823); test: Ribonuclease A Detection kit; assay type: biochemical; conditions: 1 μM and 100 μM
T4 sequence (P61823 27-150): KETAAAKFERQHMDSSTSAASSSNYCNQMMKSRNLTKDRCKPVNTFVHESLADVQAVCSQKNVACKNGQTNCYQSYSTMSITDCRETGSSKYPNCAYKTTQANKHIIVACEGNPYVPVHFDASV

[7] = tested on: protease; test: Protease Fluorescent Detection kit; assay type: biochemical; conditions: 1 μM and 100 μM
[8] = tested on: SOD; test: SOD Determination kit; assay type: biochemical; conditions: 1 μM and 100 μM
[9] = tested on: NRK-52E cells; test: Cell death assay; assay type: cell-based, rat; conditions: for Protection against cisplatin-induced cell death (LDH release): cisplatin 60 μM, 24 h; for Cytotoxicity of the inhibitor: highest concentration tested
Method in brief: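 NRK-52E rat tubular epithelial cells were grown in DMEM with 5% FBS at 37 °C, 5% CO₂, and used within 1 d after confluence. Cells were seeded at 8000–10,000 per well, grown 24 h, then pre-incubated 2 h with serial dilutions of test compound. Cisplatin 60 μM was added, and LDH release was measured after 24 h with a CytoTox96 kit. Mean ± SD, n = 4.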

[10] = tested on: NRK-52E cells; test: TUNEL assay of cisplatin-induced DNA fragmentation; assay type: cell-based, rat; conditions: inhibitor 100 μM, 24 h cisplatin 60 μM
Method in brief: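 Cells were exposed to cisplatin for 24 h in the presence of test compound at 100 μM, fixed in 5% formalin, TUNEL-stained with an in situ cell death detection kit, and counterstained with DAPI. Green-channel mean optical density for TUNEL-positive DNA damage was recorded over 10 independent fields per subset. Mean ± SD, n = 4.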

[11] = tested on: EndoG; test: EndoG protein expression by quantitative immunohistochemistry; assay type: cell-based, rat; conditions: NRK-52E cells, cisplatin 60 μM
Method in brief: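 NRK-52E cells were fixed in 5% formalin and stained with rabbit anti-EndoG (1:200 in 0.5% BSA, 0.05% Tween-20, PBS), then AlexaFluor 647 anti-rabbit IgG (1:400), with DAPI counterstain. The control omitted the primary antibody. Red-channel mean optical density was recorded over 10 independent fields per subset. Mean ± SD, n = 4.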

[12] = Solubility in water; assay type: physicochemical
[13] = tested on: LDH; conditions: 1 μM and 100 μM
[14] = tested on: EndoG; test: EndoG mRNA expression by real-time RT-PCR; assay type: cell-based, rat; conditions: NRK-52E cells, cisplatin
[15] = read-out: IC50 against DNase I, DNase I 1.72 nM, 37 °C, HTS assay

| IC50 [1] [µM] | Compound | Type of inhibition according to Lineweaver–Burk plots [1] | IC50 [1, 15] [µM] | Suppression of DNase II activity [2] | Suppression of EndoG activity [3] | Inhibition of micrococcal nuclease (PIA) [4] | Inhibition of Benzonase (PIA) [5] | Inhibition of RNase A [6] | Inhibition of protease [7] | Inhibition of SOD [8] | Protection against cisplatin-induced cell death (LDH release) [9] | Cytotoxicity of the inhibitor [9] | Inhibition of cisplatin-induced DNA fragmentation (TUNEL) [10] | EndoG protein expression [11] | Solubility in water [12] | Inhibition of LDH [13] | EndoG mRNA expression [14] |
| --- | --- | --- | --- | --- | --- | --- | --- | --- | --- | --- | --- | --- | --- | --- | --- | --- | --- |
| – | 1,3-phenylene-bis-aminoguanidine hydrochloride [IG-17] | competitive inhibitors | 8.93 | suppress the activity | suppress the activity | absence of inhibition | absence of inhibition | no inhibition activity was observed | no inhibition activity was observed | no inhibition activity was observed | some protection against cisplatin-induced cell death | significant cytotoxicity | marked inhibition | lower than the control level | unlimited solubility in water | no inhibition activity was observed | – |
| – | 1,4-phenylene-bis-aminoguanidine hydrochloride [JR-132] | competitive inhibitors | 2.73 | suppress the activity | suppress the activity | absence of inhibition | absence of inhibition | no inhibition activity was observed | no inhibition activity was observed | no inhibition activity was observed | some protection against cisplatin-induced cell death | significant cytotoxicity | marked inhibition | significantly decreased | unlimited solubility in water | no inhibition activity was observed | significantly decreased |
| 190 | O=C(O)CN(CCN(CC(=O)O)CC(=O)O)CC(=O)O [EDTA, ethylenediaminetetraacetic acid, reference compound] | – | – | – | – | – | – | – | – | – | – | – | – | – | – | – | – |
| – | [Cl-].[Cl-].[Zn+2] [ZnCl2, reference compound] | – | 18 | – | – | – | – | – | – | – | – | – | – | – | – | – | – |
